In ChEMBL document CHEMBL3400072, “Synthesis, biological evaluation and docking analysis of a new series of methylsulfonyl and sulfamoyl acetamides and ethyl acetates as potent COX-2 inhibitors” (Bioorg Med Chem, 2015):
Active and inactive are the calls of the source. No cut-off for these calls is given here.

Legend:
Mus musculus [1] = experiment: Analgesic activity in Swiss albino mouse model assessed as reduction of acetic acid-induced writhes at 10 mg/kg, po administered 30 mins prior to acetic acid challenge measured after 5 mins for 10 mins relative to vehicle-treated control; type: functional; set-up: scale not given: the % may be the effect or the level left
Summary of the method: (§1)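 Male Swiss albino mice (23–25 g), standard diet and water ad libitum, 23 °C, 12 h light/dark cycle. Oral dosing (1–40 mg/kg range), with carboxymethylcellulose (CMC) as vehicle, 30 min before ip injection of 0.6% acetic acid (10 mL/kg). Stretching movements counted for 10 min, beginning 5 min after acetic acid. Results given as writhe count and % reduction versus vehicle-treated mice.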

Mus musculus [2] = experiment: Analgesic activity in Swiss albino mouse model assessed as reduction of acetic acid-induced writhes at 30 mg/kg, po administered 30 mins prior to acetic acid challenge measured after 5 mins for 10 mins relative to vehicle-treated control; type: functional; set-up: scale not given: the % may be the effect or the level left; summary of the method: as §1
Mus musculus [3] = experiment: Analgesic activity in Swiss albino mouse model assessed as reduction of acetic acid-induced writhes at 3 mg/kg, po administered 30 mins prior to acetic acid challenge measured after 5 mins for 10 mins relative to vehicle-treated control; type: functional; set-up: scale not given: the % may be the effect or the level left; summary of the method: as §1
[4] = target: T1, Prostaglandin G/H synthase 2 (Homo sapiens) (UniProt P35354); settings: at 10 µM
T1 sequence (whole entry): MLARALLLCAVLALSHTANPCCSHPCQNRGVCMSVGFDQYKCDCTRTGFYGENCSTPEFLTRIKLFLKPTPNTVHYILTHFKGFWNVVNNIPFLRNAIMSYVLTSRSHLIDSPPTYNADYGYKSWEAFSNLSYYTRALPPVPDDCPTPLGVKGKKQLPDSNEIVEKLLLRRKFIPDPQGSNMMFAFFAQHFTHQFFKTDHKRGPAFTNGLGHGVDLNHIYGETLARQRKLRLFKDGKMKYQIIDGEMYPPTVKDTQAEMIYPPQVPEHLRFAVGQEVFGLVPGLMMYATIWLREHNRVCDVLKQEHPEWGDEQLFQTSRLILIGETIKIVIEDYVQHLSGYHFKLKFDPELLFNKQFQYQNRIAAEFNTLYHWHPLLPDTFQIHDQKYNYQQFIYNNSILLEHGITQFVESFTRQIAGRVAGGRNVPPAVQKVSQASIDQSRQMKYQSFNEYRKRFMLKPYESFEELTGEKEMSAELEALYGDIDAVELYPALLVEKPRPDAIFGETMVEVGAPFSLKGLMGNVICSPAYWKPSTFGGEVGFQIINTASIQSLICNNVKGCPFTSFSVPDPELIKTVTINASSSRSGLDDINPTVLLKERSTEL

Mus musculus [5] = experiment: Analgesic activity in Swiss albino mouse model assessed as reduction of acetic acid-induced writhes at 20 mg/kg, po administered 30 mins prior to acetic acid challenge measured after 5 mins for 10 mins relative to vehicle-treated control; type: functional; set-up: scale not given: the % may be the effect or the level left; summary of the method: as §1
Mus musculus [6] = experiment: Analgesic activity in Swiss albino mouse model assessed as reduction of acetic acid-induced writhes at 40 mg/kg, po administered 30 mins prior to acetic acid challenge measured after 5 mins for 10 mins relative to vehicle-treated control; type: functional; set-up: scale not given: the % may be the effect or the level left; summary of the method: as §1
[7] = target: T2, Prostaglandin G/H synthase 2 (Homo sapiens, UniProt P35354); experiment: Inhibition of human recombinant COX2 using […] as substrate after 10 mins by EIA
T2 sequence (P35354 whole entry): T1 sequence (whole entry)

[8] = target: T3, Prostaglandin G/H synthase 1 (Ovis aries) (UniProt P05979); settings: at 10 µM
T3 sequence (whole entry): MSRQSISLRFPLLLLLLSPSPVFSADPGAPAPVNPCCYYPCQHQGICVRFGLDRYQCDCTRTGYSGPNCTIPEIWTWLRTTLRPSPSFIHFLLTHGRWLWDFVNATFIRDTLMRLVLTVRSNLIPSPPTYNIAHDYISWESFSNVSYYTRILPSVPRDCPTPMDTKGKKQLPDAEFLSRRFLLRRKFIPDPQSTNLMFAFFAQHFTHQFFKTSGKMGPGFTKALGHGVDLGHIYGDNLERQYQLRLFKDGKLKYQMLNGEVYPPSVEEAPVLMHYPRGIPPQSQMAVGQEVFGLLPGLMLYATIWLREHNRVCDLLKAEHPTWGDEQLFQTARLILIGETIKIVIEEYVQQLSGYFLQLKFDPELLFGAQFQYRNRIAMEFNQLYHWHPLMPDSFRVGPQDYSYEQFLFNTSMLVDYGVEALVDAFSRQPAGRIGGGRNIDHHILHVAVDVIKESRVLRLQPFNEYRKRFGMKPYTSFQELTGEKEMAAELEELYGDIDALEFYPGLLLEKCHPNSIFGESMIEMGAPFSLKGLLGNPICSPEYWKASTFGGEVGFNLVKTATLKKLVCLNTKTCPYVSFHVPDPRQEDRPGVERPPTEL

Mus musculus [9] = experiment: Analgesic activity in po dosed Swiss albino mouse model assessed as reduction of acetic acid-induced writhes administered 30 mins prior to acetic acid challenge measured after 5 mins for 10 mins relative to vehicle-treated control; type: functional, organism-based; summary of the method: as §1

Q: For `Cc1c(CC(=O)NC(C)C)cc(-c2ccc(S(N)(=O)=O)cc2)n1-c1ccc(F)cc1`, which Activity (Mus musculus [1]) is on record?
A: 36.5%

Q: And the Activity (Mus musculus [2])?
A: 43.7%

Q: What about the Activity (Mus musculus [3]) of the same molecule?
A: 16.1%

Q: And the inhibition [4]?
A: 48%

Q: `Cc1c(CC(=O)O)cc(-c2ccc(S(N)(=O)=O)cc2)n1-c1ccc(F)cc1` was tested. Which Activity (Mus musculus [1]) did it give?
A: 16.9%

Q: And the Activity (Mus musculus [5])?
A: 33.1%

Q: What about the Activity (Mus musculus [6]) of the same molecule?
A: 49.1%

Q: And the inhibition [4]?
A: 65%

Q: With `CCCNC(=O)Cc1cc(-c2ccc(S(C)(=O)=O)cc2)n(-c2cccc(F)c2)c1C` as the molecule, how does the Activity (Mus musculus [1]) read?
A: 12.2%

Q: And the Activity (Mus musculus [2])?
A: 9.9%

Q: What about the inhibition [4] of the same molecule?
A: 43%

Q: For `CCCNC(=O)Cc1cc(-c2ccc(S(N)(=O)=O)cc2)n(-c2ccc(F)cc2)c1C`, which Activity (Mus musculus [1]) is on record?
A: 8.3%

Q: What about the Activity (Mus musculus [2]) of the same molecule?
A: 39.1%

Q: And the Activity (Mus musculus [3])?
A: 3.9%

Q: And the inhibition [4]?
A: 62%

Q: For `Cc1c(CC(=O)NC(C)C)cc(-c2ccc(S(C)(=O)=O)cc2)n1-c1cccc(F)c1`, which Activity (Mus musculus [1]) is on record?
A: 3.6%

Q: What about the IC50 [7] of the same molecule?
A: 7 µM

Q: And the Activity (Mus musculus [2])?
A: 25.3%

Q: What about the inhibition [4] of the same molecule?
A: 74%

Q: `CCCNC(=O)Cc1cc(-c2ccc(S(N)(=O)=O)cc2)n(-c2cccc(F)c2)c1C` was tested. Which inhibition [8] did it give?
A: inactive

Q: What about the IC50 [7] of the same molecule?
A: 5.78 µM

Q: And the Activity (Mus musculus [2])?
A: 12.2%

Q: What about the inhibition [4] of the same molecule?
A: 96%

Q: For `Cc1c(CC(=O)O)cc(-c2ccc(S(N)(=O)=O)cc2)n1-c1cccc(F)c1`, which Activity (Mus musculus [1]) is on record?
A: 9.5%

Q: What about the inhibition [4] of the same molecule?
A: 65%

Q: With `Cc1c(CC(=O)NC(C)C)cc(-c2ccc(S(N)(=O)=O)cc2)n1-c1cccc(F)c1` as the molecule, how does the Activity (Mus musculus [1]) read?
A: 29.3%

Q: What about the Activity (Mus musculus [2]) of the same molecule?
A: 31.6%

Q: What about the Activity (Mus musculus [3]) of the same molecule?
A: 11.5%

Q: And the inhibition [4]?
A: 49%

Q: Which results are given for `CCOC(=O)Cc1cc(-c2ccc(S(N)(=O)=O)cc2)n(-c2ccc(F)cc2)c1C`?
A: Activity (Mus musculus [9]): Dose-dependent effect; Activity (Mus musculus [1]): 10.4%; Activity (Mus musculus [5]): 24.8%; inhibition [8]: inactive; IC50 [7]: 1.07 µM; Activity (Mus musculus [6]): 62.3%; inhibition [4]: 82%

Q: How did the Activity (Mus musculus [1]) turn out when `Cc1ccc(-c2cc(C(F)(F)F)nn2-c2ccc(S(N)(=O)=O)cc2)cc1` [CELECOXIB] was run?
A: 57.4%

Q: What does the source list for `CCOC(=O)Cc1cc(-c2ccc(S(N)(=O)=O)cc2)n(-c2cccc(F)c2)c1C`?
A: Activity (Mus musculus [1]): 26%; inhibition [8]: inactive; IC50 [7]: 0.92 µM; Activity (Mus musculus [2]): 33.5%; inhibition [4]: 89%

Q: How did the Activity (Mus musculus [1]) turn out when `CCCNC(=O)Cc1cc(-c2ccc(S(C)(=O)=O)cc2)n(-c2ccc(F)cc2)c1C` was run?
A: 29.9%

Q: What about the Activity (Mus musculus [3]) of the same molecule?
A: 10.2%

Q: What about the inhibition [4] of the same molecule?
A: 65%

Q: For `Cc1c(CC(=O)NC(C)C)cc(-c2ccc(S(C)(=O)=O)cc2)n1-c1ccc(F)cc1`, which Activity (Mus musculus [1]) is on record?
A: 12.2%

Q: What about the inhibition [8] of the same molecule?
A: 36%

Q: And the IC50 [7]?
A: 4.91 µM

Q: What about the Activity (Mus musculus [2]) of the same molecule?
A: 48.7%

Q: What about the inhibition [4] of the same molecule?
A: 95%
